Assay: Minimum effective concentration (MEC) value was determined as a measure of anti-coccidial activity (MEC is expressed as mmol/kg of feed).
Assay type: functional
Outline: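 Dietary activity was graded by the lowest effective feed level, originally in ppm and converted to mmol/kg of feed. Where MEC was only bounded (>250 ppm or >500 ppm), it was assigned the next higher feed level.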

Point of comparison: `Cc1cc(-n2ncc(=O)[nH]c2=O)cc(C)c1[S+]([O-])c1ccc(Cl)cc1` (centres undefined), MEC 1 p.p.m.. Against it:
- CSc1ccc(Oc2c(C)cc(-n3ncc(=O)[nH]c3=O)cc2C)cc1 — higher, 2 p.p.m.
- CCN(C)S(=O)(=O)c1ccc(Oc2c(C)cc(-n3ncc(=O)[nH]c3=O)cc2Cl)c(Cl)c1 — higher, 3.8 p.p.m.
- CS(=O)(=O)c1ccc(-n2ncc(=O)[nH]c2=O)cc1 — higher, 500 p.p.m.
- Cc1cc(-n2ncc(=O)[nH]c2=O)ccc1Oc1ccc(Cl)cc1 — higher, 60 p.p.m.
- CC(=O)c1ccc(Oc2c(C)cc(-n3ncc(=O)[nH]c3=O)cc2Cl)cc1 — higher, 2 p.p.m.
- COc1c(Cl)cc(-n2ncc(=O)[nH]c2=O)cc1Cl — higher, 250 p.p.m.
- O=c1cnn(-c2cc(Cl)cc(Cl)c2)c(=O)[nH]1 — higher, 4 p.p.m.
- O=c1cnn(-c2ccc(S(=O)(=O)c3ccc(Cl)cc3)cc2)c(=O)[nH]1 — higher, 4 p.p.m.
- Cc1cc(-n2ncc(=O)[nH]c2=O)ccc1Oc1ccc(S(C)(=O)=O)cc1 — higher, 4 p.p.m.
- COc1cc(OC)cc(-n2ncc(=O)[nH]c2=O)c1 — higher, 500 p.p.m.
- Cc1cc(-n2ncc(=O)[nH]c2=O)cc(Cl)c1Sc1ccc(Cl)cc1 — lower, 0.2 p.p.m.
- COc1cc(-n2ncc(=O)[nH]c2=O)cc(OC)c1OC — higher, 1000 p.p.m.
- O=c1cnn(-c2ccc(F)c(C(F)(F)F)c2)c(=O)[nH]1 — higher, 15 p.p.m.
- O=c1cnn(-c2cc(Cl)c(Cc3ccc(Cl)cc3)c(Cl)c2)c(=O)[nH]1 — lower, 0.25 p.p.m.
- O=c1cnn(-c2cc(Cl)c(Sc3ccc(Cl)cc3)c(Cl)c2)c(=O)[nH]1 — lower, 0.2 p.p.m.
- CSc1ccc(Oc2ccc(-n3ncc(=O)[nH]c3=O)cc2Cl)cc1 — higher, 3.8 p.p.m.
- O=c1cnn(-c2ccc(C(O)c3ccc(Cl)cc3)c(Cl)c2)c(=O)[nH]1 (centres undefined) — higher, 2 p.p.m.
- O=c1cnn(-c2cccc(C(F)(F)F)c2)c(=O)[nH]1 — higher, 30 p.p.m.
- Cc1cc(-n2ncc(=O)[nH]c2=O)cc(C)c1C(=O)c1ccc(Cl)cc1 — higher, 15 p.p.m.
- O=c1cnn(-c2ccc(Oc3ccccc3)cc2)c(=O)[nH]1 — higher, 500 p.p.m.
- O=C(c1ccc(Cl)cc1)c1c(Cl)cc(-n2ncc(=O)[nH]c2=O)cc1Cl — lower, 0.5 p.p.m.
- O=c1cnn(-c2ccc(Sc3ccc(Cl)cc3)c(Cl)c2)c(=O)[nH]1 — higher, 2 p.p.m.
- O=c1cnn(-c2cc(Cl)c(S(=O)(=O)c3ccc(Cl)cc3)c(Cl)c2)c(=O)[nH]1 — lower, 0.5 p.p.m.
- CSc1ccc(Oc2ccc(-n3ncc(=O)[nH]c3=O)cc2C)cc1 — higher, 2 p.p.m.
- Cc1cc(C)cc(-n2ncc(=O)[nH]c2=O)c1 — higher, 30 p.p.m.
- Cc1cc(-n2ncc(=O)[nH]c2=O)ccc1C(O)c1ccccc1 (centres undefined) — higher, 30 p.p.m.
- Cc1cc(-n2ncc(=O)[nH]c2=O)cc(Cl)c1Oc1ccc(C(C)O)cc1 (centres undefined) — higher, 2 p.p.m.
- Cc1cc(-n2ncc(=O)[nH]c2=O)ccc1Oc1ccc(Br)cc1 — higher, 7.5 p.p.m.
- N#Cc1cccc(-n2ncc(=O)[nH]c2=O)c1 — higher, 30 p.p.m.
- Cc1cc(-n2ncc(=O)[nH]c2=O)ccc1Oc1ccc(Cl)cc1Cl — higher, 7.5 p.p.m.
- O=c1cnn(-c2ccc(S(=O)(=O)c3ccc(Br)cc3)cc2)c(=O)[nH]1 — higher, 8 p.p.m.
- Cc1cc(-n2ncc(=O)[nH]c2=O)cc(Cl)c1S(=O)(=O)c1ccc(Cl)cc1 — higher, 8 p.p.m.
- Cc1cc(-n2ncc(=O)[nH]c2=O)cc(Cl)c1Oc1ccc(Cl)cc1 — higher, 3.8 p.p.m.
- O=c1cnn(-c2ccc(S(=O)(=O)c3ccccc3)cc2)c(=O)[nH]1 — higher, 30 p.p.m.
- Cc1cc(-n2ncc(=O)[nH]c2=O)cc(C)c1S(=O)(=O)c1ccc(Cl)cc1 — the same, 1 p.p.m.
- O=c1cnn(-c2ccccc2)c(=O)[nH]1 — higher, 500 p.p.m.
- O=c1cnn(-c2ccc(Br)c(C(F)(F)F)c2)c(=O)[nH]1 — higher, 15 p.p.m.
- O=c1cnn(-c2ccc(Oc3ccc4cc(Br)ccc4c3)c(Cl)c2)c(=O)[nH]1 — higher, 7.5 p.p.m.
- O=c1cnn(-c2ccc([N+](=O)[O-])cc2)c(=O)[nH]1 — higher, 250 p.p.m.
- CSc1ccc(Oc2c(C)cc(-n3ncc(=O)[nH]c3=O)cc2C)cc1C — higher, 2 p.p.m.
- N#CC(c1ccc(Cl)cc1)c1c(Cl)cc(-n2ncc(=O)[nH]c2=O)cc1Cl (centres undefined) [DICLAZURIL] — lower, 0.1 p.p.m.
- O=c1cnn(-c2ccc(S(=O)(=O)N3CCOCC3)c(Cl)c2)c(=O)[nH]1 — higher, 30 p.p.m.
- O=c1cnn(-c2cc(Cl)c(S(=O)(=O)N3CCOCC3)c(Cl)c2)c(=O)[nH]1 — higher, 30 p.p.m.
- O=c1cnn(-c2ccc(Sc3ccc4ccccc4c3)c(Cl)c2)c(=O)[nH]1 — higher, 125 p.p.m.
- O=c1cnn(-c2ccc(Oc3ccc(I)cc3)c(Cl)c2)c(=O)[nH]1 — higher, 7.5 p.p.m.
- O=c1cnn(-c2ccc(Oc3ccc(Cl)cc3Cl)c(Cl)c2)c(=O)[nH]1 — higher, 7.5 p.p.m.
- O=c1cnn(-c2ccc(Cc3ccc(Cl)cc3)c(Cl)c2)c(=O)[nH]1 — higher, 8 p.p.m.
- Cc1cc(-n2ncc(=O)[nH]c2=O)cc(C)c1S(=O)(=O)N1CCOCC1 — higher, 15 p.p.m.
- CC(=O)c1ccc(Sc2c(C)cc(-n3ncc(=O)[nH]c3=O)cc2Cl)cc1 — lower, 0.25 p.p.m.
- Cc1cc(-n2ncc(=O)[nH]c2=O)cc(Cl)c1Oc1ccc(S(=O)(=O)NC2CC2)cc1Cl — higher, 15 p.p.m.
- O=c1cnn(-c2cccc(Cl)c2)c(=O)[nH]1 — higher, 125 p.p.m.
- Cc1cc(-n2ncc(=O)[nH]c2=O)cc(C)c1Sc1ccc(Cl)cc1 [TIAZURIL] — lower, 0.5 p.p.m.
- Cc1cc(Cl)cc(-n2ncc(=O)[nH]c2=O)c1 — higher, 15 p.p.m.
